Experiments:
[1] = test system: CHP-212-R(mix) and resistant monoclonal sublines R1-R6 (heterozygous USP7 V517F); experiment: Cell viability assay; details: for sensitivity of the resistant cells to other agents: SRB, 3 days exposure (Fig. 1d)
[2] = test system: CHP-212.V517F.KI#1 and CHP-212.V517F.KI#2 cells; experiment: Cell viability assay; assay type: cell-based, human; details: CHP-212 V517F knock-in vs WT
[3] = test system: LNCaP V517F.KI#1 and V517F.KI#2 cells; experiment: Cell viability assay; assay type: cell-based, human; details: LNCaP.V517F.KI vs WT
USP7_V517F^CD = USP7_V517F^CD (Homo sapiens, UniProt Q93009, V517F); experiment: Ub-AMC in vitro enzyme assay; assay type: biochemical; details: 50 nM USP7_V517F^CD, up to 0.5 μM USP7-797 or 1 μM FT671
V517F^CD = V517F^CD (Homo sapiens, UniProt Q93009, V517F); experiment: Isothermal titration calorimetry; assay type: binding; details: ITC, compared to the control groups (WT)
V517G^CD = V517G^CD (Homo sapiens, UniProt Q93009, V517G); experiment: Isothermal titration calorimetry; assay type: binding; details: ITC, USP7_V517G^CD
How it was run: (§1)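 His-tagged USP7 catalytic-domain mutants were expressed from pET28 in E. coli BL21(DE3), induced with 0.5 mM IPTG overnight at 17 °C, then purified by Ni–NTA and desalting. Protein was titrated with test compound on a MicroCal PEAQ-ITC at 25 °C, using an initial 0.5 μL injection then 20 injections of 2 μL. Kd came from a single-site binding model fit.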

V517A^CD = V517A^CD (Homo sapiens, UniProt Q93009, V517A); experiment: Isothermal titration calorimetry; assay type: binding; details: ITC
How it was run: as §1

V517I^CD = V517I^CD (Homo sapiens, UniProt Q93009, V517I); experiment: Isothermal titration calorimetry; assay type: binding; details: ITC
How it was run: as §1

V517Y^CD = V517Y^CD (Homo sapiens, UniProt Q93009, V517Y); experiment: Isothermal titration calorimetry; assay type: binding; details: ITC, USP7_V517Y^CD
How it was run: as §1

CHP-212 R(mix) cells = experiment: Cell cycle distribution by flow cytometry; assay type: cell-based, human; details: 24 h treatment
[4] = test system: c-caspase-3, c-caspase-7, c-PARP, p53, p21, Rad18, DNMT1, UHRF1 in CHP-212 resistant variants; assay type: cell-based, human; details: resistant variants relative to the parent cells, 48 h, Western blotting
How it was run: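 CHP-212 parental and resistant cells were treated with test compound, 48 h for caspase-3/-7, cleaved caspases and PARP1, or 24 h for p53, p21, Rad18, DNMT1 and UHRF1. Lysis was in SDS buffer (50 mM Tris-HCl pH 6.8, 2% SDS, 100 mM DTT) with 15 min boiling, followed by SDS-PAGE on 7.5–12.5% gels. Primary antibodies were used at 1:1000 with HRP secondaries. Blots were repeated three times.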

Capan-1.V517F.OE cells = details: Capan-1.V517F.OE vs WT.OE
[5] = test system: USP4, USP8, USP9X, USP12, USP15, and USP34; details: cited from earlier work

Sequence of V517A^CD (Q93009 208-560 V517A): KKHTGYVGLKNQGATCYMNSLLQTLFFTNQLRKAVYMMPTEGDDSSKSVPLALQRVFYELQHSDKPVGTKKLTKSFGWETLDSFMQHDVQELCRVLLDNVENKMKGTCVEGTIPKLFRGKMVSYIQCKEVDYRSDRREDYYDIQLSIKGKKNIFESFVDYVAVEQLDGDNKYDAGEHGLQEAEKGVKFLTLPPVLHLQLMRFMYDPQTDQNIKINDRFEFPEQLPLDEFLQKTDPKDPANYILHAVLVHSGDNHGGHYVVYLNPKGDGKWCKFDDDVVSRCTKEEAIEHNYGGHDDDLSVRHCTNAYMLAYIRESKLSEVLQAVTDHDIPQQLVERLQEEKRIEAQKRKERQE
Sequence of V517G^CD (Q93009 208-560 V517G): as the sequence (Q93009 208-560 V517A) above, with A310G counted along it
Sequence of V517F^CD (Q93009 208-560 V517F): as the sequence (Q93009 208-560 V517A) above, with A310F counted along it
Sequence of USP7_V517F^CD (Q93009 208-560 V517F): as the sequence (Q93009 208-560 V517A) above, with A310F counted along it
Sequence of V517Y^CD (Q93009 208-560 V517Y): as the sequence (Q93009 208-560 V517A) above, with A310Y counted along it
Sequence of V517I^CD (Q93009 208-560 V517I): as the sequence (Q93009 208-560 V517A) above, with A310I counted along it

## CC(C)C[C@H](NC(=O)[C@H](Cc1ccccc1)NC(=O)c1cnccn1)B(O)O [bortezomib]
[1]
  sensitivity of the resistant cells to other agents: maintained sensitivity

## COc1ncnc(C2CC2)c1-c1ncc2cnn(Cc3ccc(-c4nc(C(F)(F)F)cn4C(C)C)cc3)c2n1 [KSQ4279]
[1]
  sensitivity of the resistant cells to other agents: maintained sensitivity

## CC(=O)O[C@H]1C(=O)[C@@]2(C)[C@H]([C@H](OC(=O)c3ccccc3)[C@]3(O)C[C@H](OC(=O)[C@H](O)[C@@H](NC(=O)c4ccccc4)c4ccccc4)C(C)=C1C3(C)C)[C@]1(OC(C)=O)CO[C@@H]1C[C@@H]2O [Taxol]
[1]
  sensitivity of the resistant cells to other agents: maintained sensitivity

## NS(=O)(=O)OC[C@@H]1C[C@@H](n2ccc3c(N[C@H]4CCc5ccccc54)ncnc32)C[C@@H]1O [MLN4924]
[1]
  sensitivity of the resistant cells to other agents: maintained sensitivity

## COc1cccc2c1C(=O)c1c(O)c3c(c(O)c1C2=O)C[C@@](O)(C(=O)CO)C[C@@H]3O[C@H]1C[C@H](N)[C@H](O)[C@H](C)O1 [Adriamycin]
[1]
  sensitivity of the resistant cells to other agents: maintained sensitivity

## O=C(C[C@@H](C(F)F)n1ccc(F)n1)N1CCC(O)(Cn2cnc3c(cnn3-c3ccc(F)cc3)c2=O)CC1 [FT671]
[2]
  sensitivity reduction: 88–106 fold
[3]
  sensitivity reduction: 121- to 146 fold
USP7_V517F^CD
  inhibition of V517F enzyme activity: failed to inhibit
V517F^CD
  fold decreased binding affinity of USP7_V517F: 67 fold
V517G^CD
  affinity compared to wild-type USP7: remain essentially unchanged
V517A^CD
  affinity compared to wild-type USP7: remain essentially unchanged
V517I^CD
  affinity compared to wild-type USP7: remain essentially unchanged
V517Y^CD
  affinity compared to wild-type USP7: decreases significantly
CHP-212 R(mix) cells
  cell-cycle distribution of resistant variants: not profoundly altered
[4]
  activation of apoptosis-related proteins (c-caspase-3, c-caspase-7, c-PARP): reduced activation
Capan-1.V517F.OE cells
  fold higher IC50: 48 fold
[5]
  response of other USP family members to FT671: resistant
[1]; resistant sublines vs parental CHP-212 cells
  fold reduction in sensitivity / higher IC50 than parental cells: 83–213 fold

## CC[C@]1(O)C[C@H]2CN(CCc3c([nH]c4ccccc34)[C@@](C(=O)OC)(c3cc4c(cc3OC)N(C=O)[C@H]3[C@@](O)(C(=O)OC)[C@H](OC(C)=O)[C@]5(CC)C=CCN6CC[C@]43[C@@H]65)C2)C1 [VCR]
[1]
  sensitivity of the resistant cells to other agents: maintained sensitivity
